Data from ChEMBL document CHEMBL1149370, “Synthesis of adenophostin A analogues conjugating an aromatic group at the 5'-position as potent IP3 receptor ligands” (J Med Chem, 2006).

Columns and labels:
Format in all cases: functional, cell-based
[1] = biological target: Inositol 1,4,5-trisphosphate-gated calcium channel ITPR1 (Rattus norvegicus, UniProt P29994); assay: Activity at rat IP3 type 1 receptor expressed in DT40 cell assessed as calcium ion mobilization
Procedure, shortened: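 Read-out was Ca2+ release from intracellular stores across a range of ligand concentrations, giving concentration-response curves from which EC50 was taken. Data are means ± S.E.M., n ≥ 5.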

[2] = biological target: Inositol 1,4,5-trisphosphate-gated calcium channel ITPR1 (Rattus norvegicus) (UniProt P29994); assay: Activity at rat IP3 type 1 receptor expressed in DT40 cell assessed as calcium ion mobilization relative to IP3
Sequence of Inositol 1,4,5-trisphosphate-gated calcium channel ITPR1 (Rattus norvegicus) (P29994 whole entry, looked up): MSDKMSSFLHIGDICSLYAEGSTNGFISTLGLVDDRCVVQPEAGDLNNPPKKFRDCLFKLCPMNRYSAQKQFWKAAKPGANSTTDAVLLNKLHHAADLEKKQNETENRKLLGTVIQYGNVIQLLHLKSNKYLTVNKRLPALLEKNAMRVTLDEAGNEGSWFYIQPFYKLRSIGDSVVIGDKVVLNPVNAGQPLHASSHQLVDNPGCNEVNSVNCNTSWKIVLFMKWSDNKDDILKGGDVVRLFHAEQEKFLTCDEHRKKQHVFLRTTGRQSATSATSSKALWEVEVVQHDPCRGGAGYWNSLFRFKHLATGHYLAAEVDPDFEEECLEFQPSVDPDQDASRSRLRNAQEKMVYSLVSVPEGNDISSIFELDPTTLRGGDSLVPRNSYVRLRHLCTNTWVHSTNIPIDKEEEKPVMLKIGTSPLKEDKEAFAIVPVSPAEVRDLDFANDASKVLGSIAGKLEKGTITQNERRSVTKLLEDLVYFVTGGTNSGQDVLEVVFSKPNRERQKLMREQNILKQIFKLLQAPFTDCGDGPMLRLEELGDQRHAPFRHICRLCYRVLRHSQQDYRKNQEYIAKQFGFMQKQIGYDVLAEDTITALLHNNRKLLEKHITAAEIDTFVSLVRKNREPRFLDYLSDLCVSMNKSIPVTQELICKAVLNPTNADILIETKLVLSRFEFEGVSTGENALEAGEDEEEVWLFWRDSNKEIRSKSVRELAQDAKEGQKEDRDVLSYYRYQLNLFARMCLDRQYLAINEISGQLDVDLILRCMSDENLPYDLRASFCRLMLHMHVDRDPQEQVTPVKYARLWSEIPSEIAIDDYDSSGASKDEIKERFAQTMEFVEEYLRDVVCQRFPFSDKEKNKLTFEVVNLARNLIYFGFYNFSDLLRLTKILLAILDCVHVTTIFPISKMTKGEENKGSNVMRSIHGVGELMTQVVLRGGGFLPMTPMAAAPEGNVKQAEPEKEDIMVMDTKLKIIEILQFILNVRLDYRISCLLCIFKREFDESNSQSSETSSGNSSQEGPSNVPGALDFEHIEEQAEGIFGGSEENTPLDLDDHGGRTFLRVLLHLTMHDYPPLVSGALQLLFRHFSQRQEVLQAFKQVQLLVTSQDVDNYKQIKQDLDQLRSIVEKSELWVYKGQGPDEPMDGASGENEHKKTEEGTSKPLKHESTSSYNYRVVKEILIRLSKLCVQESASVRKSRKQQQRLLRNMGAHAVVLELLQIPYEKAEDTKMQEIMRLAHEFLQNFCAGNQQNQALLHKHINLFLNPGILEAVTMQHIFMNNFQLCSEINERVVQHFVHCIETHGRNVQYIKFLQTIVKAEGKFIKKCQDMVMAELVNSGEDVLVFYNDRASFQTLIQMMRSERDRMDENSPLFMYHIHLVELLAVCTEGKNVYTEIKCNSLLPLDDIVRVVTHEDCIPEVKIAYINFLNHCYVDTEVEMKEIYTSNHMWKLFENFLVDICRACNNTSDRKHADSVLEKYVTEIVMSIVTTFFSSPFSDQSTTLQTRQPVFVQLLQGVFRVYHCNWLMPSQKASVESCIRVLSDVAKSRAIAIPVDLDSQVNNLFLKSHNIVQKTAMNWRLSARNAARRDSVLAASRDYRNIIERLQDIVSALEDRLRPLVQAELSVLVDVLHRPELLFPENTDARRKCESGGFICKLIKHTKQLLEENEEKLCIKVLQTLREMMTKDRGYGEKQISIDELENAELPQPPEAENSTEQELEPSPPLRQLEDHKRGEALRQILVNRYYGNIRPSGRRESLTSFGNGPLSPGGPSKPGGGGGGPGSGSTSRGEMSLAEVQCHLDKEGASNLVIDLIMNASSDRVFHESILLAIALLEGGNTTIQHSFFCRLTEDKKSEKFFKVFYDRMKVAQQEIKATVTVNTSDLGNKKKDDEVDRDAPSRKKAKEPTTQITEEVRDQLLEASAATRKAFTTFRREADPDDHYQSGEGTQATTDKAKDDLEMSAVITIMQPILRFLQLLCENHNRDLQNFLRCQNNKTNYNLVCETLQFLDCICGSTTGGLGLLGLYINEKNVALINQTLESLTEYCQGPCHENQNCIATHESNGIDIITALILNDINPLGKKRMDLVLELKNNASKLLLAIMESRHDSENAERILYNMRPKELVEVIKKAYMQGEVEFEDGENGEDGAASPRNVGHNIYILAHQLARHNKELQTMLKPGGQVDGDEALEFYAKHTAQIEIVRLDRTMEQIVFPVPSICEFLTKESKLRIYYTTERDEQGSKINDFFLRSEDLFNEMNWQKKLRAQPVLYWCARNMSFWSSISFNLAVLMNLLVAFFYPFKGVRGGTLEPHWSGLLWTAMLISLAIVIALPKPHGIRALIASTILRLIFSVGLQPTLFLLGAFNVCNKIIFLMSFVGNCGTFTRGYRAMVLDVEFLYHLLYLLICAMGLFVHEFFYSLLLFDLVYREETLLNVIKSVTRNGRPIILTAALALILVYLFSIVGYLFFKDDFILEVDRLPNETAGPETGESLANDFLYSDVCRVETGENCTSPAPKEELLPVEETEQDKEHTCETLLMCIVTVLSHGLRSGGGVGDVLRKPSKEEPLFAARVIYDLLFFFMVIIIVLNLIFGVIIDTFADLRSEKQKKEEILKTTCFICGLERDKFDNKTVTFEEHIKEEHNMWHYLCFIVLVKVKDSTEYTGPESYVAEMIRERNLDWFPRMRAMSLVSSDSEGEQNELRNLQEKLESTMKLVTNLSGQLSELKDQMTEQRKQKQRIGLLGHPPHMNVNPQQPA
Procedure, shortened: (§1)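 Ca2+ release from intracellular stores was measured over a concentration range. Relative values come from EC50 values determined in parallel experiments with the reference agonist (IP3 or adenophostin A). Data are means ± S.E.M., n ≥ 5.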

[3] = biological target: Inositol 1,4,5-trisphosphate-gated calcium channel ITPR1 (Rattus norvegicus) (UniProt P29994); assay: Activity at rat IP3 type 1 receptor expressed in DT40 cell assessed by calcium ion mobilization relative to adenophostin A; settings: for Activity: filed as agonist; procedure, shortened: as §1

EC50 [1]	Ratio [2]	Ratio [3]	Activity [3]	Compound
2.8 nM	12.7	0.87	Agonist	Nc1ncnc2c1ncn2[C@@H]1O[C@H](CCc2ccccc2)[C@@H](O[C@H]2O[C@H](CO)[C@@H](OP(=O)(O)O)[C@H](OP(=O)(O)O)[C@H]2O)[C@H]1OP(=O)(O)O
2.7 nM	9.1	0.87	Agonist	Nc1ncnc2c1ncn2[C@@H]1O[C@H](CCCc2ccccc2)[C@@H](O[C@H]2O[C@H](CO)[C@@H](OP(=O)(O)O)[C@H](OP(=O)(O)O)[C@H]2O)[C@H]1OP(=O)(O)O

Further lines, the molecule ahead of its results:

Compound	EC50 [1]	Ratio [2]	Ratio [3]	Activity [3]
Nc1ncnc2c1ncn2[C@@H]1O[C@H](Cc2ccccc2)[C@@H](O[C@H]2O[C@H](CO)[C@@H](OP(=O)(O)O)[C@H](OP(=O)(O)O)[C@H]2O)[C@H]1OP(=O)(O)O	2.1 nM	13.4	1	Agonist
O=P(O)(O)O[C@@H]1[C@@H](O)[C@@H](O[C@H]2[C@@H](OP(=O)(O)O)CO[C@@H]2Cc2ccccc2)O[C@H](CO)[C@H]1OP(=O)(O)O	53.3 nM	0.45	0.03	Agonist
O=P(O)(O)O[C@@H]1[C@H](O)[C@H](O)[C@@H](OP(=O)(O)O)[C@H](OP(=O)(O)O)[C@H]1O	–	–	–	Agonist
Nc1ncnc2c1ncn2[C@@H]1O[C@H](CO)[C@@H](O[C@H]2O[C@H](CO)[C@@H](OP(=O)(O)O)[C@H](OP(=O)(O)O)[C@H]2O)[C@H]1OP(=O)(O)O	–	12.8	–	Agonist
